Experimental data from different studies.
Target: Dual specificity testis-specific protein kinase 1 (TESK1, Homo sapiens, UniProt Q15569)

Compound	observed	technique	tested at	remaining binding [%]
C[C@H](NC(=O)c1cnc2n1[C@](C)(Cc1ccc(C#N)cc1)C(=O)N2c1cc(Cl)c(F)c(Cl)c1)C(=O)NC1(c2ccccn2)CC1	cell-free assay	competition with immobilised ligand	1 µM	100
COc1cnc(Nc2cccc(S(N)(=O)=O)c2)nc1N1CCN(c2ccccc2)C(=O)C1	binding	competition with immobilised ligand	1 µM	96
C[C@H]1CCN(c2nccc(-c3cnn4ncccc34)n2)C1	binding		1 µM	100
O=C(c1ccc(Nc2nccc(-c3cc4ccccc4s3)n2)cc1)N1CCC(N2CCCC2)CC1	binding	competition with immobilised ligand	1 µM	97
C[C@@H](c1ccc(-n2cnc3c(N)ncnc32)cc1)N1CCc2nn(C)c(Cc3ccccc3)c2C1=O	binding	competition with immobilised ligand	0.1 µM	87
O=C(Nc1cnc(Oc2ccc(F)cc2)nc1)N1CCc2ncccc2[C@@H]1c1ccc(F)cc1	cell-free assay	competition with immobilised ligand	1 µM	91
N[C@@H]1CCN(c2nccc(-c3cnn4ncccc34)n2)C1	binding		1 µM	100
O=C(NCCCN1CCOCC1)c1ccc(Nc2ncc(Cl)c(-c3ccc(Cl)s3)n2)cc1	binding	competition with immobilised ligand	1 µM	100
CCS(=O)(=O)c1cc2cc(C[C@@](O)(CC(C)(C)c3ccc(F)cc3C(N)=O)C(F)(F)F)[nH]c2cn1	cell-free assay	competition with immobilised ligand	1 µM	77
CN(C)c1ncc(F)c(-c2cnn3ncccc23)n1	binding		1 µM	100
C=CC(=O)N1CCC(C(=O)NCC(=O)N2CCN(c3nc(-c4cnc(N)nc4C(F)F)nc(N4CCOCC4)n3)CC2)CC1	binding	competition with immobilised ligand	1 µM	100
F[C@@H]1CCN(c2nccc(-c3cnn4ncccc34)n2)C1	binding		1 µM	67
O=C(NCC1CCOCC1)c1n[nH]cc1NC(=O)c1c(F)cccc1F	binding	competition with immobilised ligand	1 µM	100
CNC(=O)[C@@H]1CC[C@@H](n2c(-c3ccc4cnccc4c3)nc3ccc(C(=O)NCc4cccc(C(N)=O)c4)cc32)C1	binding	competition with immobilised ligand	1 µM	100
O=C(N[C@H]1CCCCC/C=C\C2C[C@@]2(C(=O)O)NC(=O)[C@@H]2C[C@@H](Oc3ccncc3)CN2C1=O)OC1CCCC1 (stereo partly drawn)	binding	competition with immobilised ligand	1 µM	97
COc1ccnn2ncc(-c3ccnc(N(C)C)n3)c12	binding		1 µM	100
COc1ccc2c(c1)O[C@@H](c1ccc(OC)c(OC)c1)C[C@H]2NC(=O)C1(c2ccc3c(c2)OC(F)(F)O3)CC1	cell-free assay	competition with immobilised ligand	1 µM	96
O=C(NCCCN1CCOCC1)c1ccc(Nc2nccc(-c3cc4ccccc4s3)n2)cc1	binding	competition with immobilised ligand	1 µM	77
Cc1c[nH]c2nccc(Oc3c(F)cc(Nc4cc(Cl)nc(N)n4)cc3F)c12	cell-free assay	competition with immobilised ligand	0.1 µM	100
CN(C)c1nccc(-c2cnn3ncccc23)n1	binding		1 µM	100
CCN1CCN(Cc2ccc(C(=O)Nc3ccc(C)c(Oc4ccc5c(c4)CC(=O)N5)c3)cc2C(F)(F)F)CC1	binding	competition with immobilised ligand	1 µM	100
